Data as given in ChEMBL document CHEMBL1145002, “Isoform-selective substrates of nitric oxide synthase” (J Med Chem, 2003).

How the values were obtained:
[1] = target: T1, Nitric oxide synthase 3 (Homo sapiens) (UniProt P29474); assay: Evaluation as substrate of endothelial nitric oxide synthase by hemoglobin assay using NOHA as control
T1 sequence (whole entry): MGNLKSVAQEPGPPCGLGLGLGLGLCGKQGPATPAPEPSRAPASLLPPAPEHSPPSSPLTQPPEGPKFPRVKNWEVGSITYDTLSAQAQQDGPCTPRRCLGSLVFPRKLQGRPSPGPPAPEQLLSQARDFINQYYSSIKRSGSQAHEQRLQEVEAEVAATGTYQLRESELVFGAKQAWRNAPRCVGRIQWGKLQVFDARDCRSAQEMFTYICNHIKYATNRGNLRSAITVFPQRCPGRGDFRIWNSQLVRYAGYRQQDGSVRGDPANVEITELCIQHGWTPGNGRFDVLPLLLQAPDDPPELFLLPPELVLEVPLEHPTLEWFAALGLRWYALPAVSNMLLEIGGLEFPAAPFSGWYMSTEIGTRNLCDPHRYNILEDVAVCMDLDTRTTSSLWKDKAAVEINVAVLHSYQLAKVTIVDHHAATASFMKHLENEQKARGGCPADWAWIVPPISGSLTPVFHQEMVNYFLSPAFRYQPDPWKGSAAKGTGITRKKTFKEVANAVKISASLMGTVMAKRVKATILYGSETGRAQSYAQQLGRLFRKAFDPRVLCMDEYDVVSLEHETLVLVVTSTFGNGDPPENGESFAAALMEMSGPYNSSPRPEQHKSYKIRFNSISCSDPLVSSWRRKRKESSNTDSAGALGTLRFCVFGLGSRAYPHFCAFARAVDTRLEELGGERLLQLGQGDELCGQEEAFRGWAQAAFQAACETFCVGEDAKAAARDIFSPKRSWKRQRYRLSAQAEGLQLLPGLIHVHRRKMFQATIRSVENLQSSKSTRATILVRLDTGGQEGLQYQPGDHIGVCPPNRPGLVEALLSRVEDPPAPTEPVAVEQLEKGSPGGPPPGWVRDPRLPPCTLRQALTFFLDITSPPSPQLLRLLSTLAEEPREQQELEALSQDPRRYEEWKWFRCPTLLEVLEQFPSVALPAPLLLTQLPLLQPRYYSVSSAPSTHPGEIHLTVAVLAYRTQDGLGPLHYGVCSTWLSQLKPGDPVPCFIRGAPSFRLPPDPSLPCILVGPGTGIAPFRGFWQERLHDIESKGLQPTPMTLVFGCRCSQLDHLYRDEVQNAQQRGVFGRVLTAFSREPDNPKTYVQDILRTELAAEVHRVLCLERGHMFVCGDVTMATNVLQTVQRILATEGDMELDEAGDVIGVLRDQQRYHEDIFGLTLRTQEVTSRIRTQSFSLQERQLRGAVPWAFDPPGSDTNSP
How it was run: (§1)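 Oxyhemoglobin-to-methemoglobin conversion was read at 401 nm (ε 38 mM⁻¹ cm⁻¹) at 37 °C to give initial NO rates. Conditions were 0.5–1 unit enzyme in 50 mM HEPES pH 7.4 with 15 μM oxyhemoglobin, SOD, catalase, 200 μM NADPH, 4 μM FAD/FMN, 5 μM BH₄, 2–5 mM DTT and 0.5 mM substrate, plus 1 mM CaCl₂ and 10 μg/mL CaM. Rates are reported relative to NOHA (100%), mean ± SD of ≥3 experiments.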

[2] = target: T2, Nitric oxide synthase, inducible (Mus musculus) (UniProt P29477); assay: Evaluation as substrate of Inducible nitric oxide synthase by hemoglobin assay using NOHA as control; format: functional
T2 sequence (whole entry): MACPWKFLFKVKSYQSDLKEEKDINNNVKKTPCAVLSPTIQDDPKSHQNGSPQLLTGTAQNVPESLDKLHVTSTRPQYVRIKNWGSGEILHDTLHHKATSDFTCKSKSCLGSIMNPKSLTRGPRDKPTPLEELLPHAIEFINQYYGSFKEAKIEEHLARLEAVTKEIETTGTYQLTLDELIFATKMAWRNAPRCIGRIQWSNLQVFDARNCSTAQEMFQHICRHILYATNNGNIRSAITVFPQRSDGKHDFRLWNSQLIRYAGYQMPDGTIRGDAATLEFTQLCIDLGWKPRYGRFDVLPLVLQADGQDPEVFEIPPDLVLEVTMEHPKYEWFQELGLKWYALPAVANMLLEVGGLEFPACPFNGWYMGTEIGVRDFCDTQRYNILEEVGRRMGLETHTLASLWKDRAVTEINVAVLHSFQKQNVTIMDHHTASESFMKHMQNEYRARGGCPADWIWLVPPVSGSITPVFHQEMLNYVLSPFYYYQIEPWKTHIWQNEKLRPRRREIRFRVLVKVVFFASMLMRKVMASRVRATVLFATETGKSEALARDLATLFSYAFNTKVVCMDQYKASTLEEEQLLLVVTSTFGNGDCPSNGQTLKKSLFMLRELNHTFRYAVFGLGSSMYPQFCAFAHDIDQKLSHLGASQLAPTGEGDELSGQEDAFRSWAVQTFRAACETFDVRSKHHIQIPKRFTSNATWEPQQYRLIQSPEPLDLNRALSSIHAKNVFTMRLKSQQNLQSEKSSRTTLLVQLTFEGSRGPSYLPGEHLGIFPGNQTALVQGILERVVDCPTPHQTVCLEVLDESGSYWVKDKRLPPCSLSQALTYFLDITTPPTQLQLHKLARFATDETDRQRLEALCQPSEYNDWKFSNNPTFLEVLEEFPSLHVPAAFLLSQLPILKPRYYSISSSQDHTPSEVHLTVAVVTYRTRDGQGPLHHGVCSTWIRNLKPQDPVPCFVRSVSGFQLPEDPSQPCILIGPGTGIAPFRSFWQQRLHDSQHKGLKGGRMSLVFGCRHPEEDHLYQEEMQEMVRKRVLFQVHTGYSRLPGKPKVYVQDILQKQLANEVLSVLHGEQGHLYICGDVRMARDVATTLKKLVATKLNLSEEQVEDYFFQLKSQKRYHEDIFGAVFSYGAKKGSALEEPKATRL
How it was run: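 Initial NO-synthesis rate at 37 °C by spectrophotometric oxyhemoglobin assay. The cuvette held 0.5–1 unit enzyme in 50 mM HEPES pH 7.4 with 15 μM oxyhemoglobin, SOD, catalase, 200 μM NADPH, 4 μM FAD/FMN, 5 μM BH₄, 2–5 mM DTT, 0.5 mM substrate and 1 mM magnesium acetate. Methemoglobin formation was followed at 401 nm (ε 38 mM⁻¹ cm⁻¹). Rates are given as % of NOHA, mean ± SD, n≥3.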

[3] = target: Nitric oxide synthase 1 (Rattus norvegicus) (UniProt P29476); assay: Evaluation as substrate of Neuronal nitric oxide synthase by hemoglobin assay using NOHA as control; how it was run: as §1
Nitric oxide synthase 1 (Rattus norvegicus), sequence (P29476 whole entry): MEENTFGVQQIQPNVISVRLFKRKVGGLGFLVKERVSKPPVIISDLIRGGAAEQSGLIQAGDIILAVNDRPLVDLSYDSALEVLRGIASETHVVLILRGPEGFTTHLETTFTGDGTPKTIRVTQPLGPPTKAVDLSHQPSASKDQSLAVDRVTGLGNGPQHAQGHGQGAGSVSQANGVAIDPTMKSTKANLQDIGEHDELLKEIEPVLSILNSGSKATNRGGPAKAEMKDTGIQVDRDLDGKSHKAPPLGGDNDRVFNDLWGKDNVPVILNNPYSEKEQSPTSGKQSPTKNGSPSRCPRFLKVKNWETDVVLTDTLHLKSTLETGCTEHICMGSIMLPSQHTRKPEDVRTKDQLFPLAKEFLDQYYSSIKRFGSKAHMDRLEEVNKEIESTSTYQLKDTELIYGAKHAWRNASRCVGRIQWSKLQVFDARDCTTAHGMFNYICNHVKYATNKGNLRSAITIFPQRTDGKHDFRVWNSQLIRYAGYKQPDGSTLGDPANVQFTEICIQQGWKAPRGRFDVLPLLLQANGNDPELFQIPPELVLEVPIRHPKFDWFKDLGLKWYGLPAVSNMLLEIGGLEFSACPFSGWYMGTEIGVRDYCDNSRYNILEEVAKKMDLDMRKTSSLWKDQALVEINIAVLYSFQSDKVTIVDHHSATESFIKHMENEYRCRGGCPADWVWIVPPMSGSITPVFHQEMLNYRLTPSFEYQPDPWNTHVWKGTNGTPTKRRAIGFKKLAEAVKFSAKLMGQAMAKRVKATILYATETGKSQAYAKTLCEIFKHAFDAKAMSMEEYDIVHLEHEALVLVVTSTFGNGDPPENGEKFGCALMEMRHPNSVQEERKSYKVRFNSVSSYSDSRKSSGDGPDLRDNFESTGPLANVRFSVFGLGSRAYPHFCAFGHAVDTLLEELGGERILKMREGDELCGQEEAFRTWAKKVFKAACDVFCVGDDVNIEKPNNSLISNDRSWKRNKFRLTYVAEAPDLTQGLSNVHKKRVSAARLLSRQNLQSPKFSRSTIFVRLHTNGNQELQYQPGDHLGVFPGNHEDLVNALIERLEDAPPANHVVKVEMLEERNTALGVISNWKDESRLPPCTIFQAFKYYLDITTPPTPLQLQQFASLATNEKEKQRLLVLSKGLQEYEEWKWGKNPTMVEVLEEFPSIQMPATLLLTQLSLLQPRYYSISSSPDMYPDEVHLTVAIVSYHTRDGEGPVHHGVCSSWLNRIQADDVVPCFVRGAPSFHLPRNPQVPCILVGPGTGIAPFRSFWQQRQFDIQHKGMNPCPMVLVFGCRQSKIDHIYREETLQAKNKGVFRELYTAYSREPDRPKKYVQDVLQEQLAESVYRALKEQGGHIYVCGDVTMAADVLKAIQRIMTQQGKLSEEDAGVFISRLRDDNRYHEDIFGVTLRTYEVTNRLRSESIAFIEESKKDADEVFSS

| Compound | NO formation [1] | NO formation [2] | NO formation [3] |
| --- | --- | --- | --- |
| CCCCN(C)C(=N)NO | < 0.5% | < 0.5% | < 0.5% |
| N/C(=N/CC1CC1)NO | < 0.5% | < 0.5% | < 0.5% |
| CC(C)NC(=N)NO | 38% | 15% | 70% |
| CCCC/N=C(/N)NOC | < 0.5% | < 0.5% | < 0.5% |
| N=C(N)NCCC[C@H](N)C(=O)O | 38% | 50% | 72% |
| N/C(=N\O)N1CCOCC1 | < 0.5% | < 0.5% | < 0.5% |
| C/C=C/CN=C(N)N | < 0.5% | < 0.5% | < 0.5% |
| C#CCC/N=C(/N)NO | < 0.5% | 28% | 37% |
| N/C(=N\O)N1CCCC1 | < 0.5% | < 0.5% | < 0.5% |
| CCCC/N=C(/N)NOCc1ccccc1 | < 0.5% | < 0.5% | < 0.5% |
| CC1CC1CN=C(N)N (stereo not drawn) | < 0.5% | < 0.5% | < 0.5% |
| C/C=C/C/N=C(/N)NO | < 0.5% | < 0.5% | 5% |
| CCCCN=C(N)N | < 0.5% | 6% | < 0.5% |
| CCCCN/C(N)=N/O | 20% | 42% | 64% |
| N=C(N)NCC1CC1 | < 0.5% | < 0.5% | < 0.5% |
| N/C(=N/C1CC1)NO | 26% | < 0.5% | 70% |
